These results are taken from ChEMBL document CHEMBL1938269, “Synthesis and biological evaluation of 7-O-modified oroxylin A derivatives” (Bioorg Med Chem Lett, 2012).

Active and inactive are the calls of the source. The calls are words filed in the database; no cut-off is given here.

The test system of assay [1] is HCT-116. In words: Antiproliferative activity against human HCT116 cells after 48 hrs by MTT assay. It is filed as functional, cell-based. The note with it: HCT-116, 48 h. (In general: Formazan colour is commonly taken as a measure of viable cells.)
Assay [2] has as its system HepG2. The experiment in a line: Antiproliferative activity against human HepG2 cells after 48 hrs by MTT assay. It counts as functional, cell-based. The note with it: HepG2, 48 h.
Assay [3] is described as follows: Antiproliferative activity against human BCG823 cells after 48 hrs by MTT assay. The note with it: BCG823, 48 h. It counts as functional, cell-based.
Assay [4] deals with HepG2. In words: Induction of apoptosis in human HepG2 cells assessed as early apoptotic cells at 1 uM after 72 hrs by annexin-V FITC and PI staining based flow cytometry (reference value: 1.4 +/- 0.1%). It is filed as functional. Background: Flow cytometry measures light scatter and fluorescence of single cells or particles in a stream.
Assay [5] has as its system HepG2. In words: Ratio of oroxylin A IC50 to compound IC50 for human HepG2 cells. It counts as functional.
In assay [6] the test system is HepG2. The experiment in a line: Induction of apoptosis in human HepG2 cells assessed as early apoptotic cells at 2 uM after 72 hrs by annexin-V FITC and PI staining based flow cytometry (reference value: 1.4 +/- 0.1%). It is filed as functional.
The test system of assay [7] is HepG2. In words: Induction of apoptosis in human HepG2 cells assessed as viable cells at 2 uM after 72 hrs by annexin-V FITC and PI staining based flow cytometry (reference value: 94.5 +/- 0.6%). It counts as functional. The note with it: HepG2, 72 h, read-out: Activity.
Assay [8] has as its system HepG2. The experiment in a line: Induction of apoptosis in human HepG2 cells assessed as non-viable necrotic cells at 4 uM after 72 hrs by annexin-V FITC and PI staining based flow cytometry (reference value: 2.7 +/- 0.1%). It is filed as functional.
In assay [9] the test system is HepG2. In words: Induction of apoptosis in human HepG2 cells assessed as late apoptotic cells at 4 uM after 72 hrs by annexin-V FITC and PI staining based flow cytometry (reference value: 1.4 +/- 0.0%). It counts as functional.
Assay [10] deals with HepG2. In words: Induction of apoptosis in human HepG2 cells assessed as non-viable necrotic cells at 2 uM after 72 hrs by annexin-V FITC and PI staining based flow cytometry (reference value: 2.7 +/- 0.1%). It counts as functional.
Assay [11] deals with HepG2. In words: Induction of apoptosis in human HepG2 cells assessed as early apoptotic cells at 4 uM after 72 hrs by annexin-V FITC and PI staining based flow cytometry (reference value: 1.4 +/- 0.1%). It is filed as functional.
The subject of assay [12] is HepG2. The experiment in a line: Induction of apoptosis in human HepG2 cells assessed as chromatin congregation and karyopyknosis at 1 to 4 uM after 72 hrs by DAPI staining-based fluorescent microscopy. It counts as functional, cell-based. A digest of the protocol: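 HepG2 cells exposed for 72 h, with untreated cells as control. Nuclei were stained with DAPI and viewed by fluorescence microscopy at 400×. Apoptotic cells were scored by chromatin congregation and karyopyknosis, seen as bright nuclear fluorescence. Arrows mark apoptotic cells.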

Assay [13] has as its system HepG2. In words: Induction of apoptosis in human HepG2 cells assessed as late apoptotic cells at 2 uM after 72 hrs by annexin-V FITC and PI staining based flow cytometry (reference value: 1.4 +/- 0.0%). It counts as functional.
Assay [14] deals with HepG2. The experiment in a line: Induction of apoptosis in human HepG2 cells assessed as non-viable necrotic cells at 1 uM after 72 hrs by annexin-V FITC and PI staining based flow cytometry (reference value: 2.7 +/- 0.1%). It counts as functional.
Assay [15] in a line: Ratio of oroxylin A IC50 to compound IC50 for human BCG823 cells. It counts as functional.
Assay [16] relates to HepG2. In words: Induction of apoptosis in human HepG2 cells assessed as viable cells at 1 uM after 72 hrs by annexin-V FITC and PI staining based flow cytometry (reference value: 94.5 +/- 0.6%). It counts as functional. The note with it: HepG2, 72 h, read-out: Activity.
Assay [17] has as its system HepG2. In words: Induction of apoptosis in human HepG2 cells assessed as viable cells at 4 uM after 72 hrs by annexin-V FITC and PI staining based flow cytometry (reference value: 94.5 +/- 0.6%). The note with it: HepG2, 72 h, read-out: Activity. It counts as functional.
Assay [18] deals with HCT-116. In words: Ratio of oroxylin A IC50 to compound IC50 for human HCT116 cells. It counts as functional.
For assay [19], the system named is HepG2. In words: Induction of apoptosis in human HepG2 cells assessed as late apoptotic cells at 1 uM after 72 hrs by annexin-V FITC and PI staining based flow cytometry (reference value: 1.4 +/- 0.0%). It is filed as functional.

With `COc1c(OCCN2CCCC2)cc2oc(-c3ccccc3)cc(=O)c2c1O`, the concentration for half-maximal inhibition (IC50) with HCT-116 [1] came to 23.4 µM; with HepG2 [2] it was 9.7 µM; in [3], 22.7 µM.
For `COc1c(OCCCN2CCCCC2)cc2oc(-c3ccccc3)cc(=O)c2c1O` the same measures were 22.1 µM, 6.8 µM and 9.7 µM.
On to `COc1c(OCCCCN2CCCCC2)cc2oc(-c3ccccc3)cc(=O)c2c1O`, for which the Activity in the assay with HepG2 [4] came out at 3.4%; in the assay on HepG2 [6], 6.5%; in the assay on HepG2 [8], 37.5%; with HepG2 [9], 17.9%; with HepG2 [10] it was 2.7%; in the assay with HepG2 [11], 14%. Besides, the figures for the Activity in the assay on HepG2 [13], in the assay with HepG2 [14] and in the assay with HepG2 [19] were 3.5%, 5.8% and 1.9%, respectively. In addition, the “Ratio IC50” value (in the assay with HepG2 [5]; in assay [15]; in the assay on HCT-116 [18]) was 5 throughout. Moreover, the viability at 2 µM in the assay with HepG2 [7] was determined as 87.2%. Besides, the IC50 in the assay with HCT-116 [1] was determined as 3 µM; in the assay on HepG2 [2], 2.4 µM; in [3] it was 6.6 µM. For the same compound, the result in the assay with HepG2 [12] was Active. For the same compound, the viability at 1 µM with HepG2 [16] stood at 88.9%. Besides, the viability at 4 µM in the assay with HepG2 [17] was 30.6%.
On to `COc1c(OCCN2CCCCC2)cc2oc(-c3ccccc3)cc(=O)c2c1O`, for which the IC50 with HCT-116 [1] stood at 21.1 µM; in the assay on HepG2 [2], 17.1 µM; in [3] it was 26.9 µM.
For `COc1c(OCCCN2CCN(C)CC2)cc2oc(-c3ccccc3)cc(=O)c2c1O`, in that order: 42.5 µM, 30.4 µM and 42.3 µM.
For `COc1c(OCCCCN2CCN(C)CC2)cc2oc(-c3ccccc3)cc(=O)c2c1O` the same measures were 12.5 µM, 27.2 µM and 35.8 µM.
For `CCN(CC)CCOc1cc2oc(-c3ccccc3)cc(=O)c2c(O)c1OC`, the IC50 was found to be 39.6 µM in the assay with HCT-116 [1], 12 µM in the assay with HepG2 [2] and 13 µM in [3].
Take `COc1c(OCCCCN2CCCC2)cc2oc(-c3ccccc3)cc(=O)c2c1O`: the “Ratio IC50” value (in the assay with HepG2 [5]; in assay [15]; in the assay with HCT-116 [18]) was 5 throughout. Besides, the IC50 was determined as 1.4 µM with HCT-116 [1], 4.7 µM in the assay on HepG2 [2] and 9.5 µM in assay [3].
As to `COc1c(OCCN2CCN(C)CC2)cc2oc(-c3ccccc3)cc(=O)c2c1O`, the half-inhibitory concentration (IC50) with HCT-116 [1] worked out at 54.9 µM; in the assay on HepG2 [2] it was 15.4 µM; in assay [3], 20.5 µM.
For `COc1c(OCCN2CCOCC2)cc2oc(-c3ccccc3)cc(=O)c2c1O` the same measures were 56.3 µM, 67.6 µM and 38.2 µM.
For `CCN(CC)CCCOc1cc2oc(-c3ccccc3)cc(=O)c2c(O)c1OC`, in that order: 23.4 µM, 18 µM and 3.5 µM.
Turning to `COc1c(O)cc2oc(-c3ccccc3)cc(=O)c2c1O` [OROXYLIN A], the IC50 came to 33.9 µM in the assay with HCT-116 [1], 22.7 µM in the assay with HepG2 [2] and 25.5 µM in assay [3].
`CCN(CC)CCCCOc1cc2oc(-c3ccccc3)cc(=O)c2c(O)c1OC`: the “Ratio IC50” value (in the assay with HepG2 [5]; in [15]; in the assay on HCT-116 [18]) was 5 each time. The concentration for half-maximal inhibition (IC50) in the assay on HCT-116 [1] stood at 5.1 µM; in the assay on HepG2 [2], 6.6 µM; in [3] it was 6.3 µM.
Turning to `COc1c(OCCCN2CCCC2)cc2oc(-c3ccccc3)cc(=O)c2c1O`, the IC50 stood at 26.6 µM in the assay on HCT-116 [1], 20.5 µM with HepG2 [2] and 12 µM in assay [3].
For `COc1c(OCCCN2CCOCC2)cc2oc(-c3ccccc3)cc(=O)c2c1O`, in that order: 52.4 µM, 74.8 µM and 41.6 µM.
For `COc1c(OCCCCN2CCOCC2)cc2oc(-c3ccccc3)cc(=O)c2c1O` the same measures were 32.4 µM, 50.6 µM and 26.8 µM.

Broadly, the IC50 is the concentration needed to halve the response being measured. The low end stands for greater potency, the high end for weaker potency.
